From publication PMC5183561 (European journal of pharmacology, 2016)
Where two headings read alike, the source gives them in different places. Where no end group is shown, it is not given here. [ ]: non-standard residue; d: D form. Dmt = Cc1cc(O)cc(C)c1C[C@H](N)C(=O)O; PWT2 core = not defined here

How the values were obtained:
[1] = biological target: recombinant human mu opioid receptor (Homo sapiens, UniProt P35372); assay: Stimulated [35S]GTPγS binding, CHOmu membranes; type: biochemical
[2] = test system: NOP and classical opioid receptors; assay: Calcium mobilization, summary over the four cell lines; type: cell-based, human
delta receptor = delta receptor (Homo sapiens, UniProt P41143); assay: Calcium mobilization, CHO cells coexpressing delta and GαqG66Di5; type: cell-based
[3] = biological target: T1, recombinant human kappa opioid receptor (Homo sapiens, UniProt P41145); assay: Displacement binding of [3H]-DPN, CHOkappa cell membranes; conditions: vs [Dmt^1]N/OFQ(1-13)-NH2
[4] = test system: NOP and classical opioid receptors; assay: Receptor binding studies, summary over all four receptors; parameters: species or system human; conditions: at all receptors (NOP, mu, kappa, delta), vs [Dmt^1]N/OFQ(1-13)-NH2
Outline: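 CHO membranes expressing human receptors (20–40 μg protein) were incubated 1 h at room temperature in 50 mM Tris, 0.5% BSA with test compound (1 pM–10 μM). […] Bound ligand was collected by filtration on PEI-soaked GF/B filters.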

[5] = biological target: human recombinant kappa receptor (Homo sapiens, UniProt P41145); assay: Calcium mobilization, CHO cells coexpressing kappa and Gαqi5; type: cell-based; conditions: intrinsic activity, dynorphin A = 1.00
[6] = test system: rhesus monkeys (Macaca mulatta); assay: Overt side effects; type: in vivo; conditions: 0.3-3 nmol i.t.
[7] = test system: NOP over opioid receptors; assay: In vitro functional assays, NOP selectivity summary; parameters: species or system human; conditions: range over functional assays
NOP-RLuc/Gβ1-RGFP = NOP-RLuc/Gβ1-RGFP (Homo sapiens, UniProt P41146); assay: BRET NOP/G-protein interaction, HEK-293 membranes; type: biochemical
[8] = biological target: T2, human recombinant NOP receptor (Homo sapiens, UniProt P41146); assay: Calcium mobilization, CHO cells coexpressing NOP and Gαqi5; type: cell-based
mu-RLuc/Gβ1-RGFP = mu-RLuc/Gβ1-RGFP (Homo sapiens, UniProt P35372); assay: BRET mu/G-protein interaction, SH-SY5Y membranes; type: biochemical; conditions: intrinsic activity, dermorphin = 1.00
[9] = test system: rhesus monkeys (Macaca mulatta); assay: Warm water tail-withdrawal assay in monkeys; type: in vivo; conditions: n = 4; for duration of antinociception: 50°C water
[10] = biological target: mu-RLuc/β-arrestin 2-RGFP (Homo sapiens, UniProt P35372); assay: BRET mu/β-arrestin 2 interaction, SH-SY5Y whole cells; type: cell-based; conditions: intrinsic activity, dermorphin = 1.00, inactive = inactive up to 1 μM
[11] = biological target: recombinant human delta opioid receptor (Homo sapiens, UniProt P41143); assay: Stimulated [35S]GTPγS binding, CHOdelta membranes; type: biochemical; conditions: intrinsic activity, DPDPE = 1.00, n≥5
[12] = biological target: T2, human recombinant NOP receptor; assay: Stimulated [35S]GTPγS binding, CHONOP membranes; type: biochemical; conditions: intrinsic activity, N/OFQ = 1.00, n≥5
[13] = biological target: T1, recombinant human kappa opioid receptor; assay: Stimulated [35S]GTPγS binding, CHOkappa membranes; type: biochemical
[14] = biological target: NOP-RLuc/β-arrestin 2-RGFP (Homo sapiens, UniProt P41146); assay: BRET NOP/β-arrestin 2 interaction, HEK-293 whole cells; type: cell-based
[15] = biological target: human recombinant mu receptor (Homo sapiens, UniProt P35372); assay: Calcium mobilization, CHO cells coexpressing mu and Gαqi5; type: cell-based
[16] = test system: rhesus monkeys (Macaca mulatta); assay: Scratching responses in monkeys after intrathecal administration; type: in vivo; conditions: 3 nmol i.t., any time point, n = 4
[17] = biological target: T3, human recombinant mu opioid receptor (human, UniProt P35372 1-400); assay: cell-based or functional assay
[18] = biological target: human recombinant N/OFQ (NOP) receptor (human, UniProt P41146 1-370); assay: radioligand binding
[19] = biological target: T3, human recombinant mu opioid receptor; assay: radioligand binding
[20] = biological target: human recombinant kappa opioid receptor (human, UniProt P41145 1-380); assay: radioligand binding
[21] = biological target: human recombinant delta opioid receptor (human, UniProt P41143 1-372); assay: radioligand binding
[22] = biological target: T3, human recombinant mu opioid receptor; assay: radioligand binding; remark: listed apart in the source
[23] = agonist stimulated over basal specific binding, mean ± S.E.M.

T1 sequence (P41145 whole entry): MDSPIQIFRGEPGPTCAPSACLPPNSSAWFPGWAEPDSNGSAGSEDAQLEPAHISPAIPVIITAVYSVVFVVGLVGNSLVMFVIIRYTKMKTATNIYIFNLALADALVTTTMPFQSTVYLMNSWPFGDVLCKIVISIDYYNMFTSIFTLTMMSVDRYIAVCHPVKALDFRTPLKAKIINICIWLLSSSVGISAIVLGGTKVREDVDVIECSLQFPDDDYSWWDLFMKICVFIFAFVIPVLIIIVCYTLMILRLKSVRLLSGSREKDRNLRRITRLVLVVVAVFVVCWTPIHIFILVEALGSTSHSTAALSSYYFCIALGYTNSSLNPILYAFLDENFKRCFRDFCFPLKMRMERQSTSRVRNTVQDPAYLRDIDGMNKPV
T2 sequence (P41146 whole entry): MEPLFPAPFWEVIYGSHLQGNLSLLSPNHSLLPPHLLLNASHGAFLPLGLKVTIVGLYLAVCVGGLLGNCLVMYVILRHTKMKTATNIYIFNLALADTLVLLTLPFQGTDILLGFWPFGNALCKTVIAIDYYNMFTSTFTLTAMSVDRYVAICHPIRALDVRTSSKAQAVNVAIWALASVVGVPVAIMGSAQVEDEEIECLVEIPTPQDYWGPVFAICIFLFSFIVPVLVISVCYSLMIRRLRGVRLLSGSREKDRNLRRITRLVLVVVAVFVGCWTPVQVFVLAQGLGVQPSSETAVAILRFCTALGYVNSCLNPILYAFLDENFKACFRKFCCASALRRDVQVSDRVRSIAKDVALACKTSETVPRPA
T3 sequence (P35372 whole entry): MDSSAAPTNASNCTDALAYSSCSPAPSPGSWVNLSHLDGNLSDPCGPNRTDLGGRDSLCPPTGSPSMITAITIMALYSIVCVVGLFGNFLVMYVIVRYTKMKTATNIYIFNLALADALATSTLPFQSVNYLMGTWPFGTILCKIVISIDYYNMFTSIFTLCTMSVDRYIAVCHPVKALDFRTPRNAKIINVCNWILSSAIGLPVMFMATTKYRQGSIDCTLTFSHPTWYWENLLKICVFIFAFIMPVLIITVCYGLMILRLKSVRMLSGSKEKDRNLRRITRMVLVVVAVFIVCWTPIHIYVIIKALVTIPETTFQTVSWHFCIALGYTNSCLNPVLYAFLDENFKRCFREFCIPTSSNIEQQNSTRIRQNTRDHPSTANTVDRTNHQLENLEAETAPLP
human recombinant mu receptor, sequence (P35372 whole entry): as above
human recombinant kappa opioid receptor, sequence (P41145 whole entry): as the sequence (P41145 whole entry) above
human recombinant N/OFQ (NOP) receptor, sequence (P41146 whole entry): as the sequence (P41146 whole entry) above
recombinant human mu opioid receptor, sequence (P35372 whole entry): as the sequence (P35372 whole entry) above
human recombinant delta opioid receptor, sequence (P41143 whole entry, stated change not applied): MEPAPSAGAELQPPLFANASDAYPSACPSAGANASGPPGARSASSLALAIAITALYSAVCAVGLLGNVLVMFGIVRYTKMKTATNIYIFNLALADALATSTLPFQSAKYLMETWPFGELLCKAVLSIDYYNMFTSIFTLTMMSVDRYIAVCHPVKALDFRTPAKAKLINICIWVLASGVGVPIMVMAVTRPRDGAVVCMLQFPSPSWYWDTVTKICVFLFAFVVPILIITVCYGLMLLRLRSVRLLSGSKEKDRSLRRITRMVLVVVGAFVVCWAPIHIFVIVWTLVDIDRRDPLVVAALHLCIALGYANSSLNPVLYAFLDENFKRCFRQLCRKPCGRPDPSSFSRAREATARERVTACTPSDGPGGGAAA
delta receptor, sequence (P41143 whole entry): as the sequence (P41143 whole entry, stated change not applied) above
human recombinant kappa receptor, sequence (P41145 whole entry): as the sequence (P41145 whole entry) above
recombinant human delta opioid receptor, sequence (P41143 whole entry): as the sequence (P41143 whole entry, stated change not applied) above

With `Cc1cc(O)cc(C)c1C[C@H](N)C(=O)NCC(=O)NCC(=O)N[C@@H](Cc1ccccc1)C(=O)N[C@H](C(=O)NCC(=O)N[C@@H](C)C(=O)N[C@@H](CCCNC(=N)N)C(=O)N[C@@H](CCCCN)C(=O)N[C@@H](CO)C(=O)N[C@@H](C)C(=O)N[C@@H](CCCNC(=N)N)C(=O)N[C@@H](CCCCN)C(=O)N[C@@H](CSC1CC(=O)N(CCC(=O)NCCCN(CCCCN(CCCNC(=O)CCN2C(=O)CC(SC[C@H](NC(=O)[C@H](CCCCN)NC(=O)[C@H](CCCNC(=N)N)NC(=O)[C@H](C)NC(=O)[C@H](CO)NC(=O)[C@H](CCCCN)NC(=O)[C@H](CCCNC(=N)N)NC(=O)[C@H](C)NC(=O)CNC(=O)[C@@H](NC(=O)[C@H](Cc3ccccc3)NC(=O)CNC(=O)CNC(=O)[C@@H](N)Cc3c(C)cc(O)cc3C)[C@@H](C)O)C(N)=O)C2=O)CCCNC(=O)CCN2C(=O)CC(SC[C@H](NC(=O)[C@H](CCCCN)NC(=O)[C@H](CCCNC(=N)N)NC(=O)[C@H](C)NC(=O)[C@H](CO)NC(=O)[C@H](CCCCN)NC(=O)[C@H](CCCNC(=N)N)NC(=O)[C@H](C)NC(=O)CNC(=O)[C@@H](NC(=O)[C@H](Cc3ccccc3)NC(=O)CNC(=O)CNC(=O)[C@@H](N)Cc3c(C)cc(O)cc3C)[C@@H](C)O)C(N)=O)C2=O)CCCNC(=O)CCN2C(=O)CC(SC[C@H](NC(=O)[C@H](CCCCN)NC(=O)[C@H](CCCNC(=N)N)NC(=O)[C@H](C)NC(=O)[C@H](CO)NC(=O)[C@H](CCCCN)NC(=O)[C@H](CCCNC(=N)N)NC(=O)[C@H](C)NC(=O)CNC(=O)[C@@H](NC(=O)[C@H](Cc3ccccc3)NC(=O)CNC(=O)CNC(=O)[C@@H](N)Cc3c(C)cc(O)cc3C)[C@@H](C)O)C(N)=O)C2=O)C1=O)C(N)=O)[C@@H](C)O` (stereo partly shown) [PWT2-[Dmt^1], PWT2-[Dmt^1]N/OFQ(1-13)] the “Emax as stimulation factor, mu” value [1, 23] was 2.84 ± 0.11 fold, the “α ± S.E.M. mu” value ([1]; intrinsic activity, dermorphin = 1.00, n≥5) was 0.98 ± 0.07 and the “reduced potency compared to [Dmt^1]N/OFQ(1-13)-NH2” value [2] was 3 to 30 fold. For the same molecule, the “potency lower than DPDPE” value (delta receptor; delta) was 23 fold, the “α ± S.E.M. delta” value (delta receptor; intrinsic activity, DPDPE = 1.00) was 0.80 ± 0.08 and the “loss of affinity at kappa compared to parent compound” value [3] was ~ 18 fold. For the same molecule, the “lower affinity than the parent peptide” value [4] was “approximately 10 fold”, the “α ± S.E.M. kappa” value [5] was 0.86 ± 0.03 and the “overt side effects including sedation or motor impairment” value [6] was “did not cause any overt side effects”. The “NOP selectivity in in vitro functional assays” value [7] was 2 – 10 fold, the “α ± S.E.M. NOP, Gβ1-protein” value (NOP-RLuc/Gβ1-RGFP) was 1.04 ± 0.04 and the “reduced potency compared to N/OFQ” value ([8]; NOP) was 58 fold. The “α ± S.E.M. NOP” value ([8]; intrinsic activity, N/OFQ = 1.00) was 0.98 ± 0.08, the “α ± S.E.M. mu, Gβ1-protein” value (mu-RLuc/Gβ1-RGFP) was 1.43 ± 0.12 and the duration of antinociception ([9]; 0.3 nmol i.t.) was 2 h. For the same molecule, the duration of antinociception ([9]; 1 nmol i.t.) was 6 h, the duration of antinociception ([9]; 3 nmol i.t.) was 24 h and the “α ± S.E.M. mu, β-arrestin2” value [10] was 0.82 ± 0.07. The “α ± S.E.M. delta” value [11] was 0.87 ± 0.07, the “α ± S.E.M. NOP” value [12] was 1.23 ± 0.13 and the “Emax as stimulation factor, kappa” value [13, 23] was 2.43 ± 0.08 fold. The “α ± S.E.M. kappa” value ([13]; intrinsic activity, dynorphin A = 1.00, n≥5) was 1.40 ± 0.11, the “α ± S.E.M. NOP, β-arrestin2” value [14] was 0.58 ± 0.10 and the Emax ([15]; CHO, read-out: maximal effects over basal, mu) was 283 ± 3%. The “α ± S.E.M. mu” value ([15]; calcium mobilization, intrinsic activity, dermorphin = 1.00) was 0.87 ± 0.04, the “lower potency compared to dermorphin” value ([15]; calcium mobilization, mu) was 23 fold and the “scratching responses in 15-min observation period” value [16] was “did not significantly elicit scratching responses”.

`O=C1CC[C@@]2(O)[C@H]3Cc4ccc(O)c5c4[C@@]2(CCN3CC2CC2)[C@H]1O5` [naltrexone, Naltrexone, reference compound] was tested, and the “effect of antagonist on i.t. PWT2-[Dmt^1] (3 nmol)-induced antinociception” value ([9]; naltrexone 0.03 mg/kg s.c., given 1 h 10 min after PWT2-[Dmt^1]) was “inactive”.

YAFGYPS [Dermorphin] was tested, and the “stimulation of [^35S]GTPγS binding, CHO mu membranes: Emax as stimulation factor” value (from here on “stimulation of [^35S]GTPγS binding”) [17] was 2.88 fold.

B1: [Dmt^1]N/OFQ(1-13)-NH2 (peptide)
peptide: [Dmt]GGFTGARKSARK-NH2
modifications: N-terminus assumed
SMILES: Cc1cc(O)cc(C)c1C[C@H](N)C(=O)NCC(=O)NCC(=O)N[C@@H](Cc1ccccc1)C(=O)N[C@H](C(=O)NCC(=O)N[C@@H](C)C(=O)N[C@@H](CCCNC(=N)N)C(=O)N[C@@H](CCCCN)C(=O)N[C@@H](CO)C(=O)N[C@@H](C)C(=O)N[C@@H](CCCNC(=N)N)C(=O)N[C@@H](CCCCN)C(N)=O)[C@@H](C)O
With B1 the pKi [18] was 10.4, the “stimulation of [^35S]GTPγS binding” value [17] was 3.06 fold and the pKi [19] was 10. For the same molecule, the pKi [20] was 10.4, the pKi [21] was 9.99 and the pKi [22] was 10.4.

In the case of [Dmt]GGFTGARKSARKC(PWT2 core)-NH2 (reading uncertain; also: Cys14 joined to the PWT2 core by thio-Michael reaction) [PWT2-[Dmt^1]N/OFQ(1-13)], the pKi [18] is reported as 9.13, the “stimulation of [^35S]GTPγS binding” value [17] is reported as 2.84 fold and the pKi [19] is reported as 9.25. For the same molecule, the pKi [20] was 9.13 and the pKi [21] was 8.42.
